Consider 40 compounds from ChEMBL document CHEMBL1125057, “Synthesis and antihypertensive activity of 4-(substituted-carbonylamino)-2H-1-benzopyrans” (1990).

Common to all, as to format: functional
In assay [1] the test system is Rattus norvegicus. As to the kind of experiment: Systolic blood pressure was measured at intervals from 1 to 6 hr in groups of six rats after oral administration of a dose of 1.0 mg/kg. Put shortly: (§1)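 Conscious spontaneously hypertensive rats of Okamoto origin, 14-24 weeks old, with systolic pressure >180 mmHg, were used in groups of six. Dosing was oral by esophageal needle as a solution or suspension in 1% w/v methylcellulose. Systolic pressure was taken by tail-cuff before dosing and at intervals up to 6 h postdose. Each determination was the mean of at least six recordings.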

Assay [2] concerns Rattus norvegicus. The assay can be described thus: Systolic blood pressure at intervals from 1 to 6 hr in groups of six rats after 0.3 mg/kg p.o. administration. The conditions noted are these: route oral. In short, it runs like this: as §1
Another assay is filed under the species Oryctolagus cuniculus. As to the kind of experiment: Increase in rubidium-86 efflux in rabbit isolated mesenteric artery over basal rate. In short, it runs like this:
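Segments (10-20 mg wet weight) of New Zealand White rabbit mesenteric artery were held 30 min in aerated (19:1 O2-CO2) HEPES buffer, pH 7.4, at 37 °C. They were loaded with 100-200 µCi rubidium-86 over 90 min, then moved every 3 min through label-free buffer. Compound at 1 × 10^-5 M was present over min 30-48. Efflux was counted by liquid scintillation. Value is the maximum rate coefficient over min 30-45 as a percentage of basal (mean over min 21-30), ± standard error.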

Assay [3] has as its system Rattus norvegicus. The assay can be described thus: Systolic blood pressure was measured at intervals from 1 to 6 hr in groups of six rats after oral administration of a dose of 0.1 mg/kg. In short, it runs like this: as §1
Assay [4] has as its system Rattus norvegicus. The assay can be described thus: Systolic blood pressure was measured at intervals from 1 to 6 hr in groups of six rats after oral administration of a dose of 1 mg/kg. In short, it runs like this: as §1
The test system of assay [5] is Rattus norvegicus. The assay can be described thus: Systolic blood pressure was measured at intervals from 1 to 6 hr in groups of six rats after oral administration of a dose of 10 mg/kg. Put shortly: as §1
The subject of assay [6] is Rattus norvegicus. As to the kind of experiment: Systolic blood pressure was measured at intervals from 1 to 6 hr in groups of six rats after oral administration of a dose of 3 mg/kg. In short, it runs like this: as §1
Assay [7] has as its system Rattus norvegicus. As to the kind of experiment: Systolic blood pressure was measured at intervals from 1 to 6 hr in groups of six rats after oral administration of a dose of 10.0 mg/kg. In short, it runs like this:
as §1

The test system of assay [8] is Rattus norvegicus. The assay can be described thus: Systolic blood pressure was measured at intervals from 1 to 6 h in groups of six rats after oral administration of a dose of 1 mg/kg. In short, it runs like this:
as §1

For the compound `CC1(C)Oc2ccc(C#N)cc2C(NC(=O)c2ccccc2)[C@@H]1O` (some centres not stated), the “Decrease in blood pressure” value in the assay with Rattus norvegicus [1] is 41%; with Rattus norvegicus [2] it was 16%.
`CNC(=O)NC1c2cc(C#N)ccc2OC(C)(C)[C@H]1O` (some centres not stated) showed an Increase in the assay listed under Oryctolagus cuniculus of 63%. For the same compound, the “Decrease in blood pressure” value in the assay on Rattus norvegicus [1] is listed as 61%; with Rattus norvegicus [2] it was 31%; in the assay on Rattus norvegicus [3] it was 14%.
Regarding `CC1(C)Oc2ccc(C#N)cc2C(NC=O)[C@@H]1O` (some centres not stated), the “Decrease in blood pressure” value in the assay with Rattus norvegicus [4] came out at 10%; with Rattus norvegicus [5] it was 26%.
Compound `CC(=O)NC1c2cc(C(C)=O)ccc2OC(C)(C)[C@H]1O` (some centres not stated) came in with an Increase in the assay listed under Oryctolagus cuniculus of 38%. In addition, the “Decrease in blood pressure” value came out at 61% with Rattus norvegicus [1], 23% in the assay on Rattus norvegicus [2] and 20% in the assay on Rattus norvegicus [3].
On to `CC(=O)Nc1cc2c(cc1[N+](=O)[O-])C(NC(C)=O)[C@H](O)C(C)(C)O2` (some centres not stated), for which the “Decrease in blood pressure” value in the assay with Rattus norvegicus [2] is on record as 38%; in the assay with Rattus norvegicus [3], 9%.
In the case of `CCC(=O)NC1c2cc(C#N)ccc2OC(C)(C)[C@H]1O` (some centres not stated), the “Decrease in blood pressure” value with Rattus norvegicus [1] stood at 29%; with Rattus norvegicus [2], 10%.
On to `CC1(C)Oc2ccc(C#N)cc2C(NC(=O)NC(=O)C(Cl)(Cl)Cl)[C@@H]1O` (some centres not stated), for which the “Decrease in blood pressure” value is recorded as 13% in the assay with Rattus norvegicus [4] and 28% in the assay on Rattus norvegicus [5].
`CC1(C)Oc2ccc(C#N)cc2C(NC(=O)Nc2ccccc2)[C@@H]1O` (some centres not stated): the “Decrease in blood pressure” value in the assay with Rattus norvegicus [5] was found to be 13%.
The same measure, in the same setting: to `CC1(C)Oc2ccc(C#N)cc2C(NC(=O)CCl)[C@@H]1O` (some centres not stated) belongs 28%.
Turning to `COCC(=O)NC1c2cc(C#N)ccc2OC(C)(C)[C@H]1O` (some centres not stated), the entries for the “Decrease in blood pressure” value in the assay with Rattus norvegicus [1] and in the assay on Rattus norvegicus [2] were 32% and 16%, respectively.
For the compound `CC1(C)Oc2ccc(C#N)cc2C(NC(=O)c2c[nH]c3ccccc23)[C@@H]1O` (some centres not stated), the “Decrease in blood pressure” value in the assay on Rattus norvegicus [5] came to 13%.
As for `CC1(C)Oc2ccc(C#N)cc2C(NC(=O)c2ccc3ccccc3c2)[C@@H]1O` (some centres not stated), the Increase in the assay listed under Oryctolagus cuniculus turned out to be 17%. Further, the “Decrease in blood pressure” value is 6% with Rattus norvegicus [4] and 35% in the assay with Rattus norvegicus [5].
`CC(C)(C)NC(=O)NC1c2cc(C#N)ccc2OC(C)(C)[C@H]1O` (some centres not stated): the “Decrease in blood pressure” value in the assay on Rattus norvegicus [5] came out at 8%.
Consider `CCCCNC(=O)NC1c2cc(C#N)ccc2OC(C)(C)[C@H]1O` (some centres not stated), for which the results for the “Decrease in blood pressure” value in the assay on Rattus norvegicus [4] and in the assay with Rattus norvegicus [5] were 11% and 29%, respectively.
For `CC(=O)NC1=CC(C)(C)Oc2ccc(C#N)cc21`, the “Decrease in blood pressure” value in the assay on Rattus norvegicus [4] is listed as 20%; in the assay on Rattus norvegicus [6], 52%.
Turning to `CCCCC(=O)NC1c2cc(C#N)ccc2OC(C)(C)[C@H]1O` (some centres not stated), the “Decrease in blood pressure” value in the assay on Rattus norvegicus [5] is 64%; with Rattus norvegicus [6], 18%.
Turning to `CC(=O)NC1c2cc(C#N)ccc2OC(C)(C)[C@H]1O` (some centres not stated), in the assay filed under Oryctolagus cuniculus, the Increase is reported as 59%. Besides, the “Decrease in blood pressure” value in the assay with Rattus norvegicus [1] was found to be 67%; with Rattus norvegicus [2] it was 47%; with Rattus norvegicus [3], 18%.
Regarding `CC1(C)Oc2ccc(C#N)cc2C(NC(=O)c2ccccn2)[C@@H]1O` (some centres not stated), in the assay filed under Oryctolagus cuniculus, the Increase worked out at 53%. Also, the “Decrease in blood pressure” value came out at 36% in the assay with Rattus norvegicus [2] and 22% with Rattus norvegicus [3].
Take `CC(=S)NC1c2cc(C#N)ccc2OC(C)(C)[C@H]1O` (some centres not stated): the “Decrease in blood pressure” value worked out at 53% in the assay with Rattus norvegicus [1] and 26% in the assay on Rattus norvegicus [2].
Turning to `CC(=O)NC1c2cc(C#N)c([N+](=O)[O-])cc2OC(C)(C)[C@H]1O` (some centres not stated), the “Decrease in blood pressure” value turned out to be 46% in the assay with Rattus norvegicus [2] and 26% in the assay on Rattus norvegicus [3].
With `C/N=C(/S)NC1c2cc(C#N)ccc2OC(C)(C)[C@H]1O` (some centres not stated), the “Decrease in blood pressure” value is on record as 16% in the assay on Rattus norvegicus [4], 50% in the assay on Rattus norvegicus [7] and 33% in the assay with Rattus norvegicus [6].
For `CC1(C)Oc2ccc(C#N)cc2C(NC(=O)c2ccco2)[C@@H]1O` (some centres not stated), the “Decrease in blood pressure” value was found to be 54% in the assay on Rattus norvegicus [1] and 11% in the assay with Rattus norvegicus [2].
For `CC1(C)Oc2ccc(C#N)cc2C(NC(N)=O)[C@@H]1O` (some centres not stated), the results for the “Decrease in blood pressure” value in the assay with Rattus norvegicus [4], with Rattus norvegicus [7] and in the assay on Rattus norvegicus [6] were 18%, 56% and 46%, respectively.
`CCOC(=O)C(=O)NC1c2cc(C#N)ccc2OC(C)(C)[C@H]1O` (some centres not stated): in the assay on Rattus norvegicus [5], the “Decrease in blood pressure” value was 12%.
With `CC(=O)Nc1cc2c(cc1[N+](=O)[O-])OC(C)(C)[C@@H](O)C2NC(C)=O` (some centres not stated), in the assay with Rattus norvegicus [6], the “Decrease in blood pressure” value turned out to be 16%.
On to `CC(=O)NC1c2ccccc2OC(C)(C)[C@H]1O` (some centres not stated), for which the “Decrease in blood pressure” value in the assay with Rattus norvegicus [5] was 13%.
As to `CC(=O)NC1CC(C)(C)Oc2ccc(C#N)cc21` (configuration not stated), the “Decrease in blood pressure” value in the assay with Rattus norvegicus [1] worked out at 44%; with Rattus norvegicus [2], 18%.
As for `CC(=O)N(C)C1c2cc(C#N)ccc2OC(C)(C)[C@H]1O` (some centres not stated), the “Decrease in blood pressure” value in the assay with Rattus norvegicus [1] was 31%; in the assay on Rattus norvegicus [2], 11%.
Taken in the same sequence, the figures for `CC(=O)NC1c2cc(Br)c([N+](=O)[O-])cc2OC(C)(C)[C@H]1O` (some centres not stated) were 51% and 25%.
With `CCOC(=O)NC1c2cc(C#N)ccc2OC(C)(C)[C@H]1O` (some centres not stated), the “Decrease in blood pressure” value in the assay on Rattus norvegicus [4] is listed as 13%; in the assay with Rattus norvegicus [7], 54%; in the assay on Rattus norvegicus [6], 22%.
For the compound `CC1(C)Oc2ccc(C#N)cc2C(NC(=O)c2cccnc2)[C@@H]1O` (some centres not stated), the “Decrease in blood pressure” value in the assay with Rattus norvegicus [1] stood at 43%; in the assay on Rattus norvegicus [2], 27%.
Regarding `CC(=O)NC1c2cc(C#N)ccc2OC(C)(C)[C@H]1OC(C)=O` (some centres not stated), the “Decrease in blood pressure” value is on record as 34% in the assay with Rattus norvegicus [2], 61% in the assay on Rattus norvegicus [8] and 9% with Rattus norvegicus [3].
`CCCN(C(C)=O)C1c2cc(C#N)ccc2OC(C)(C)[C@H]1O` (some centres not stated): the “Decrease in blood pressure” value in the assay on Rattus norvegicus [4] came to 24%; with Rattus norvegicus [6], 58%.
Regarding `CC(=O)NC1c2cc(Cl)ccc2OC(C)(C)[C@H]1O` (some centres not stated), the “Decrease in blood pressure” value came to 8% with Rattus norvegicus [4] and 34% in the assay with Rattus norvegicus [5].
On to `CNCC(=O)NC1c2cc(C#N)ccc2OC(C)(C)[C@H]1O` (some centres not stated), for which the “Decrease in blood pressure” value in the assay on Rattus norvegicus [5] came out at 15%.
As for `CC1(C)Oc2ccc(C#N)cc2C(NC(=O)c2ccoc2)[C@@H]1O` (some centres not stated), the “Decrease in blood pressure” value is 35% with Rattus norvegicus [1] and 19% in the assay on Rattus norvegicus [2].
Consider `CC1(C)Oc2ccc(C#N)cc2C(NC(=O)c2ccc[nH]2)[C@@H]1O` (some centres not stated), for which the results for the “Decrease in blood pressure” value in the assay with Rattus norvegicus [1] and in the assay with Rattus norvegicus [2] were 50% and 12%, respectively.
On the same counts, the results for `CCN(C(C)=O)C1c2cc(C#N)ccc2OC(C)(C)[C@H]1O` (some centres not stated) are 22% and 14%.
On to `CC1(C)Oc2ccc(C#N)cc2C(N2CCCC2=O)C1O` (configuration not stated) [CROMAKALIM], for which the Increase in the assay filed under Oryctolagus cuniculus is listed as 110%. The “Decrease in blood pressure” value came to 47% in the assay with Rattus norvegicus [1], 39% in the assay on Rattus norvegicus [2] and 13% with Rattus norvegicus [3].
Take `CC(N/C(=N\C#N)Nc1ccncc1)C(C)(C)C` (configuration not stated) [PINACIDIL ANHYDROUS]: the Increase in the assay filed under Oryctolagus cuniculus is recorded as 72%. Besides, the “Decrease in blood pressure” value in the assay with Rattus norvegicus [4] is listed as 11%; with Rattus norvegicus [6], 39%.
